Source: ChEMBL document CHEMBL4177755, “Combating Drug-Resistant Fungi with Novel Imperfectly Amphipathic Palindromic Peptides” (J Med Chem, 2018)

How the values were obtained:
[1] = Cytotoxicity against mouse RAW264.7 cells assessed as cell viability at 2 to 64 uM after 24 hrs by MTT assay relative to control; assay type: cell-based; conditions: read-out: Activity
How it was run: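 MTT viability assay. RAW264.7 or HEK293T cells at (1.0−2.0) × 10^5 per well were exposed to a peptide concentration series for 24 h at 37 °C in 5% CO2. MTT was then added at 0.5 mg/mL final for 4 h; formazan was dissolved in DMSO and read at 570 nm. Results average three independent trials.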

Escherichia coli [2] = assay: Antibacterial activity against Escherichia coli ATCC 25922 after 24 hrs; assay type: functional; conditions: ATCC 25922, 24 h
How it was run: (§1)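 Broth microdilution. Mid-log bacteria in MHB at a final (0.5−1) × 10^5 CFU/mL were mixed with equal volumes of peptide serially diluted in 0.2% BSA. Plates were incubated 24 h at 37 °C and read at A492. MIC is the lowest concentration inhibiting 95% of growth. Each test was repeated at least 3 times.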

Escherichia coli [3] = assay: Antibacterial activity against Escherichia coli 1005 after 24 hrs; assay type: functional; conditions: Escherichia coli, 1005, 24 h; how it was run: as §1
[4] = Antibacterial activity against Salmonella pullorum ATCC 7913 after 24 hrs; assay type: functional, Salmonella enterica subsp. enterica serovar Pullorum; conditions: Salmonella enterica, ATCC 7913, 24 h; how it was run: as §1
Staphylococcus aureus [5] = assay: Antibacterial activity against Staphylococcus aureus ATCC 25923 after 24 hrs; assay type: functional; conditions: ATCC 25923, 24 h
How it was run: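 Modified NCCLS broth microdilution. Mid-log bacteria at (0.5−1) × 10^5 CFU/mL in MHB were mixed 1:1 with peptide serially diluted in 0.2% BSA and incubated 24 h at 37 °C. Absorbance was read at 492 nm; MIC is the lowest concentration inhibiting 95% of growth. At least 3 repeats.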

Escherichia coli [6] = assay: Bactericidal activity against Escherichia coli ATCC 25922; assay type: functional; conditions: read-out: MBC99.9
How it was run: (§2)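 Wells from the 24 h, 37 °C MHB microdilution plates (bacteria at a final (0.5−1) × 10^5 CFU/mL; peptide diluted in 0.2% BSA) were plated on agar and incubated overnight. MBC is the lowest concentration killing >99.9% of cells. Each test was reproduced at least 3 times.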

Escherichia coli [7] = assay: Bactericidal activity against Escherichia coli 1005; assay type: functional; conditions: read-out: MBC99.9; how it was run: as §2
Staphylococcus aureus [8] = assay: Bactericidal activity against methicillin-resistant Staphylococcus aureus ATCC 4330; assay type: functional; conditions: read-out: MBC99.9
How it was run: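 Bacteria at (0.5−1) × 10^5 CFU/mL in MHB were exposed to serially diluted peptide (0.2% BSA) for 24 h at 37 °C, then 50 μL aliquots were plated on agar overnight. MBC is the lowest concentration killing >99.9% of cells. At least 3 repeats.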

[9] = test system: Staphylococcus epidermidis; assay: Bactericidal activity against Staphylococcus epidermidis ATCC 12228; assay type: functional; conditions: read-out: MBC99.9; how it was run: as §2
Staphylococcus aureus [10] = assay: Bactericidal activity against Staphylococcus aureus ATCC 25923; assay type: functional; conditions: read-out: MBC99.9; how it was run: as §2
Candida albicans [11] = assay: Antifungal activity against Candida albicans SP3931 after 48 hrs by broth microdilution method; assay type: functional; conditions: SP3931, 48 h
How it was run: (§3)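 Modified CLSI M27-A2 broth microdilution. Yeast at (0.5−1) × 10^3 CFU/mL in MOPS-buffered RPMI 1640 was mixed 1:1 with peptide serially diluted in 0.2% BSA and incubated 48 h at 28 °C. Absorbance was read at 492 nm; MIC is the lowest concentration inhibiting 95% of growth. Triplicate, three biological replicates.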

Candida albicans [12] = assay: Antifungal activity against Candida albicans isolated from alveolar fluid after 48 hrs by broth microdilution method; assay type: functional; how it was run: as §3
Candida albicans [13] = assay: Antifungal activity against fluconazole-resistant Candida albicans 56452 after 48 hrs by broth microdilution method; assay type: functional; conditions: Candida albicans, 56452, 48 h; how it was run: as §3
Candida albicans [14] = assay: Antifungal activity against fluconazole-resistant Candida albicans 17546 after 48 hrs by broth microdilution method; assay type: functional; conditions: Candida albicans, 17546, 48 h; how it was run: as §3
Candida albicans [15] = assay: Fungicidal activity against Candida albicans cgmcc 2.2086 after 96 hrs; assay type: functional; conditions: cgmcc 2.2086, 96 h, read-out: MFC99.9
How it was run: (§4)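 After the 48 h, 28 °C broth microdilution in MOPS-buffered RPMI 1640 (inoculum (0.5−1) × 10^3 CFU/mL), 50 μL from each well was plated on YM agar for a further 48 h at 28 °C. MFC is the lowest concentration killing at least 99.9% of cells. Triplicate, three biological replicates.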

Candida albicans [16] = assay: Fungicidal activity against Candida albicans SP3931 after 96 hrs; assay type: functional; conditions: SP3931, 96 h, read-out: MFC99.9; how it was run: as §4
Candida albicans [17] = assay: Fungicidal activity against Candida albicans SP3903 after 96 hrs; assay type: functional; conditions: SP3903, 96 h, read-out: MFC99.9; how it was run: as §4
Candida albicans [18] = assay: Fungicidal activity against Candida albicans SP3876 after 96 hrs; assay type: functional; conditions: SP3876, 96 h, read-out: MFC99.9; how it was run: as §4
Candida albicans [19] = assay: Fungicidal activity against Candida albicans isolated from alveolar fluid after 96 hrs; assay type: functional; conditions: read-out: MFC99.9; how it was run: as §4
Candida albicans [20] = assay: Fungicidal activity against fluconazole-resistant Candida albicans 56452 after 96 hrs; assay type: functional; conditions: Candida albicans, 56452, 96 h; read-out: MFC99.9; how it was run: as §4
Candida albicans [21] = assay: Fungicidal activity against fluconazole-resistant Candida albicans 56214 after 96 hrs; assay type: functional; conditions: Candida albicans, 56214, 96 h; read-out: MFC99.9; how it was run: as §4
Candida tropicalis = assay: Fungicidal activity against Candida tropicalis cgmcc 2.1975 after 96 hrs; assay type: functional; conditions: cgmcc 2.1975, 96 h, read-out: MFC99.9
How it was run: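 Wells from the 48 h, 28 °C RPMI 1640/MOPS microdilution plates were plated on YM agar and incubated a further 48 h at 28 °C. MFC is the lowest concentration killing at least 99.9% of cells. Run in triplicate with three biological replicates.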

Erythrocyte = assay: Hemolytic activity in human RBC after 1 hr; assay type: ADME, cell-based
How it was run: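 Fresh human erythrocytes, diluted 10-fold in PBS pH 7.4, were mixed with equal volumes of peptide and held 1 h at 37 °C. After centrifugation at 1000g, supernatant hemoglobin was read at 576 nm. PBS set 0% and 0.1% Triton X-100 set 100% lysis. MHC is the concentration causing 10% hemolysis. At least three experiments were run, each in technical triplicate.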

Escherichia coli [22] = assay: Antibacterial activity against Escherichia coli ATCC 25922 after 18 hrs in presence of NaCl by broth dilution method; assay type: functional; conditions: ATCC 25922, 18 h
Escherichia coli [23] = assay: Antibacterial activity against Escherichia coli ATCC 25922 after 18 hrs in presence of KCl by broth dilution method; assay type: functional; conditions: ATCC 25922, 18 h
Escherichia coli [24] = assay: Antibacterial activity against Escherichia coli ATCC 25922 after 18 hrs in presence of NH4Cl by broth dilution method; assay type: functional; conditions: ATCC 25922, 18 h
Escherichia coli [25] = assay: Antibacterial activity against Escherichia coli ATCC 25922 after 18 hrs in presence of CaCl2 by broth dilution method; assay type: functional; conditions: ATCC 25922, 18 h
Candida albicans [26] = assay: Antifungal activity against Candida albicans cgmcc 2.2086 in presence of NaCl by broth dilution method; assay type: functional
Candida albicans [27] = assay: Antifungal activity against Candida albicans cgmcc 2.2086 in presence of KCl by broth dilution method; assay type: functional
Candida albicans [28] = assay: Antifungal activity against Candida albicans cgmcc 2.2086 in presence of ZnCl2 by broth dilution method; assay type: functional

Substance | viability at 24 h, up to 64 µM [1] [%] | MIC95 (Escherichia coli [2]) [µM] | MIC95 (Escherichia coli [3]) [µM] | MIC95 [4] [µM] | MIC95 (Staphylococcus aureus [5]) [µM] | MBC (Escherichia coli [6]) [µM] | MBC (Escherichia coli [7]) [µM] | MBC (Staphylococcus aureus [8]) [µM] | MBC [9] [µM] | MBC (Staphylococcus aureus [10]) [µM] | MIC95 (Candida albicans [11]) [µM] | MIC95 (Candida albicans [12]) [µM] | MIC95 (Candida albicans [13]) [µM] | MIC95 (Candida albicans [14]) [µM] | MFC (Candida albicans [15]) [µM] | MFC (Candida albicans [16]) [µM] | MFC (Candida albicans [17]) [µM] | MFC (Candida albicans [18]) [µM] | MFC (Candida albicans [19]) [µM] | MFC (Candida albicans [20]) [µM] | also measured
H-RIIRRIRRIIR-NH2 | 70 to 80 | 16 | 8 | 16 | 32 | 32 | 8 | 16 | 32 | 64 | 16 | 16 | 8 | 16 | 64 | 32 | 4 | 16 | 32 | 8 | MFC (Candida albicans [21]): 16 µM; MFC (Candida tropicalis): 2 µM; HC10 (Erythrocyte): > 128 µM; MIC (Escherichia coli [22]): 16 µM; MIC (Escherichia coli [23]): 16 µM; MIC (Escherichia coli [24]): 16 µM; MIC (Escherichia coli [25]): 32 µM; MIC (Candida albicans [26]): 64 µM; MIC (Candida albicans [27]): 64 µM; MIC (Candida albicans [28]): 64 µM
H-IIRRIRRII-NH2 | 70 to 80 | 32 | 16 | 32 | > 64 | 32 | 32 | > 64 | > 64 | > 64 | > 64 | 64 | 64 | > 64 | 64 | > 64 | > 64 | > 64 | > 64 | 64 | MFC (Candida albicans [21]): 64 µM; MFC (Candida tropicalis): 8 µM; HC10 (Erythrocyte): > 128 µM; MIC (Escherichia coli [22]): 32 µM; MIC (Escherichia coli [23]): 32 µM; MIC (Escherichia coli [24]): 32 µM; MIC (Escherichia coli [25]): 64 µM; MIC (Candida albicans [26]): 64 µM; MIC (Candida albicans [27]): 64 µM; MIC (Candida albicans [28]): 64 µM
H-LLRRLRRLL-NH2 | 70 to 80 | 16 | 16 | 32 | 16 | 32 | 16 | 16 | 16 | 32 | 32 | 64 | 32 | 64 | 64 | 32 | 16 | 4 | > 64 | 32 | MFC (Candida albicans [21]): 32 µM; MFC (Candida tropicalis): 8 µM; HC10 (Erythrocyte): > 128 µM; MIC (Escherichia coli [22]): 16 µM; MIC (Escherichia coli [23]): 16 µM; MIC (Escherichia coli [24]): 16 µM; MIC (Escherichia coli [25]): 64 µM; MIC (Candida albicans [26]): 64 µM; MIC (Candida albicans [27]): 64 µM; MIC (Candida albicans [28]): 64 µM
H-RLRLLLRLR-NH2 | 70 to 80 | 4 | 4 | 4 | 8 | 8 | 8 | 4 | 8 | 8 | 8 | 8 | 8 | 16 | 16 | 16 | 8 | 4 | 16 | 8 | MFC (Candida albicans [21]): 16 µM; MFC (Candida tropicalis): 4 µM; HC10 (Erythrocyte): > 128 µM; MIC (Escherichia coli [22]): 4 µM; MIC (Escherichia coli [23]): 4 µM; MIC (Escherichia coli [24]): 4 µM; MIC (Escherichia coli [25]): 8 µM; MIC (Candida albicans [26]): 32 µM; MIC (Candida albicans [27]): 16 µM; MIC (Candida albicans [28]): 8 µM
